Experiments:
[1] = tested on: HEK293; assay: Cytotoxicity against HEK293 cells assessed as reduction in cell viability after 48 hrs by Alamar Blue reporter assay; details: human, hek293, 48 h
[2] = tested on: Staphylococcus aureus; assay: Bactericidal activity against planktonic growth of Staphylococcus aureus Rosenbach ATCC 25923 preincubated for 24 hrs followed by compound wash out and measured after 24 hrs; type: functional, organism-based
[3] = biological target: T1, E. coli GroEL/ES (Escherichia coli, UniProt P0A6F5); assay: Inhibition of Escherichia coli GroEL expressed in Escherichia coli DH5alpha/Escherichia coli GroES expressed in Escherichia coli BL21 (DE3) assessed as reduction in GroEL/GroES-mediated denatured MDH refolding after 20 to 40 mins by spectrometric analysis
Procedure, shortened: (§1)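 Uses E. coli GroEL/ES with a denatured MDH or rhodanese reporter. GroEL first forms a binary complex with the denatured reporter. Refolding is started by adding ATP and GroES, then reporter enzyme activity is read. DMSO is the negative control. IC50 values from replicate curves are log-averaged after ROUT outlier screening.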

[4] = tested on: Klebsiella pneumoniae; assay: Antibacterial activity against Klebsiella pneumoniae ATCC 13883 after 6 to 8 hrs by bacterial proliferation assay; type: functional, organism-based
Procedure, shortened: (§2)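 Bacterial growth inhibition in liquid culture. The highest concentration tested was 100 µM. The mean was back-calculated from the average log value. Values above the top concentration were set 0.1 log unit higher.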

[5] = biological target: T2, Thiosulfate sulfurtransferase (Homo sapiens, UniProt Q16762); assay: Inhibition of refolded rhodanese (unknown origin) preincubated with Escherichia coli GroEL/GroES for 60 mins in absence of compound followed by compound addition by spectrometric analysis
T2 sequence (Q16762 whole entry): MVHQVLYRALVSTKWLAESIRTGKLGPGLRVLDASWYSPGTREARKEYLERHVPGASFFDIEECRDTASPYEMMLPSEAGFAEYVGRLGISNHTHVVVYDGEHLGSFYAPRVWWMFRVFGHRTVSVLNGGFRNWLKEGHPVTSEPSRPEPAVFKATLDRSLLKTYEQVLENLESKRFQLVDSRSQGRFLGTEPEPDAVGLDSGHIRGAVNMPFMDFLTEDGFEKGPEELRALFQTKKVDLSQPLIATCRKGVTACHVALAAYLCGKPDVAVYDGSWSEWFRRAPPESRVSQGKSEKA

[6] = tested on: Staphylococcus aureus; assay: Bactericidal activity against Staphylococcus aureus Rosenbach ATCC 25923 in biofilms preincubated for 24 hrs followed by compound wash out and measured after 24 hrs; type: functional, organism-based
Procedure, shortened: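 ATCC 25923 preculture (TSB + 0.5% glucose, OD600 0.01) grown stagnant 24 h at 37°C to form biofilm, without compound. Wells washed 3× with PBS, then fresh TSB added with compound (100 µM–46 nM, 3-fold, DMSO) for 24 h at 37°C. Washed again, then recovered in fresh TSB 24 h at 37°C.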

[7] = biological target: HSP60/HSP10 (Homo sapiens, UniProt P10809); assay: Inhibition of human N-terminal octa-His-tagged HSP60 expressed in Escherichia coli Rosetta(DE3) pLysS/human HSP10 expressed in Escherichia coli Rosetta(DE3) assessed as reduction in HSP60/HSP10-mediated denatured MDH refolding after 40 to 60 mins by spectrometric analysis
Procedure, shortened: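 Human HSP60/10 refolding of denatured MDH, run the same way as the GroEL/ES-dMDH assay. A binary complex of chaperonin and denatured MDH is formed, and refolding is started with ATP and HSP10. MDH activity is the read-out. DMSO is the negative control. IC50 values from replicate curves are log-averaged after ROUT outlier screening.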

[8] = tested on: Enterobacter cloacae; assay: Antibacterial activity against Enterobacter cloacae subsp. cloacae ATCC 13047 after 24 hrs by bacterial proliferation assay; type: functional, organism-based; details: subsp. cloacae ATCC 13047, 24 h; procedure, shortened: as §2
[9] = Cytotoxicity against human THLE3 cells assessed as reduction in cell viability after 48 hrs by Alamar Blue reporter assay; details: 48 h
[10] = biological target: T1, E. coli GroEL/ES; assay: Inhibition of Escherichia coli GroEL expressed in Escherichia coli DH5alpha/Escherichia coli GroES expressed in Escherichia coli BL21 (DE3) assessed as reduction in GroEL/GroES-mediated denatured rhodanese refolding after 45 mins by spectrometric analysis; procedure, shortened: as §1
[11] = tested on: Staphylococcus aureus; assay: Antibacterial activity against methicillin-resistant Staphylococcus aureus ATCC BAA-44 after 6 to 8 hrs by bacterial proliferation assay; type: functional, organism-based
[12] = tested on: Staphylococcus aureus; assay: Ratio of EC50 for bactericidal activity against Staphylococcus aureus Rosenbach ATCC 25923 in biofilms to EC50 for planktonic growth of Staphylococcus aureus Rosenbach ATCC 25923; type: functional
[13] = Inhibition of refolded MDH (unknown origin) preincubated with Escherichia coli GroEL/GroES for 45 mins in absence of compound followed by compound addition and measured for 20 to 35 mins by spectrometric analysis
[14] = tested on: Acinetobacter baumannii; assay: Antibacterial activity against Acinetobacter baumannii ATCC 19606 after 24 hrs by bacterial proliferation assay; type: functional, organism-based; details: ATCC 19606 = CIP 70.34 = JCM 6841, 24 h; procedure, shortened: as §2
[15] = tested on: Enterococcus faecium; assay: Antibacterial activity against Enterococcus faecium ATCC 19434 after 24 hrs by bacterial proliferation assay; type: functional, organism-based; details: ATCC 19434, 24 h
[16] = tested on: Pseudomonas aeruginosa; assay: Antibacterial activity against Pseudomonas aeruginosa ATCC 10145 after 24 hrs by bacterial proliferation assay; type: functional, organism-based; details: ATCC 10145, 24 h; procedure, shortened: as §2
[17] = tested on: Staphylococcus aureus; assay: Antibiofilm activity against Staphylococcus aureus Rosenbach ATCC 25923 after 24 hrs by crystal-violet based UV-Vis spectroscopy; type: functional, organism-based; details: Rosenbach ATCC 25923, 24 h
Procedure, shortened: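 ATCC 25923 colony grown overnight in TSB at 37°C with shaking, precultured 1 h in TSB + 0.5% glucose, then diluted to OD600 0.01. Incubated stagnant at 37°C for 24 h with compound (100 µM–46 nM, 3-fold, DMSO), alongside bacteria-free baseline plates. Wells washed, crystal violet stained 15 min, developed in MeOH:AcOH:H2O, A595.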

[18] = tested on: Staphylococcus aureus; assay: Antibacterial activity against Staphylococcus aureus ATCC 25923 after 6 to 8 hrs by bacterial proliferation assay; type: functional, organism-based
[19] = Staphylococcus aureus, ATCC BAA-44

HSP60/HSP10, sequence (P10809 whole entry): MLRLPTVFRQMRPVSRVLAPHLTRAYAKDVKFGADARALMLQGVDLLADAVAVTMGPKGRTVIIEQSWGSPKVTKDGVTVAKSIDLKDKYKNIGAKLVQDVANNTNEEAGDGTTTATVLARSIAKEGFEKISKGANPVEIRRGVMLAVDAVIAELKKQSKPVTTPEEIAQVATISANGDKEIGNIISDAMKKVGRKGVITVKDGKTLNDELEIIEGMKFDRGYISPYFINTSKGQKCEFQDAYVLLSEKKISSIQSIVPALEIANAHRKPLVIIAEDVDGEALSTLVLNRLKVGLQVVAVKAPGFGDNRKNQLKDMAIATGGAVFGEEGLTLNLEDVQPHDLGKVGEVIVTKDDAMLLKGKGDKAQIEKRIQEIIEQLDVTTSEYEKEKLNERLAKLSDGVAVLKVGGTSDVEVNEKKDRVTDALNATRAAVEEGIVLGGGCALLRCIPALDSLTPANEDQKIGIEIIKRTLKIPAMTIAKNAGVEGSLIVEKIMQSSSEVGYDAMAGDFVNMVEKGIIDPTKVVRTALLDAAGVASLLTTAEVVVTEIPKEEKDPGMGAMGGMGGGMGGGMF
HSP60/HSP10, sequence (P61604 whole entry, further chain): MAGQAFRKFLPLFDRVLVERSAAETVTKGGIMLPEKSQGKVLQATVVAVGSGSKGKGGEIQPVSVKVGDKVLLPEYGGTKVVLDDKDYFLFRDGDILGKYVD
T1 sequence (P0A6F5 whole entry, looked up): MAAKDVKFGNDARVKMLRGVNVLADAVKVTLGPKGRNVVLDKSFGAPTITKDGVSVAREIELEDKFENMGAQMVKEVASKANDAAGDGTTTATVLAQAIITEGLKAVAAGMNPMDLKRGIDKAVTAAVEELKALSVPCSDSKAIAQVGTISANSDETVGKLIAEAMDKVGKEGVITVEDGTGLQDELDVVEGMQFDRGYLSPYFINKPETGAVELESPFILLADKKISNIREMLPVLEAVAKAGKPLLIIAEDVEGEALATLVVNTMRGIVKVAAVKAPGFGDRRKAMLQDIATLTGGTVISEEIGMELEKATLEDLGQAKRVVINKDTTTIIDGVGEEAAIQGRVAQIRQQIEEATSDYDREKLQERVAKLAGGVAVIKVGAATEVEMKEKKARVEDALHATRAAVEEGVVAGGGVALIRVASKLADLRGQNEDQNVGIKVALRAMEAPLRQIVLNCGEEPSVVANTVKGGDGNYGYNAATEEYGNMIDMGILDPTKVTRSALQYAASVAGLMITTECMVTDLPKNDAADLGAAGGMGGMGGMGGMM

SMILES	CC50 [1] [µM]	EC50 [2] [µM]	IC50 [3] [µM]	EC50 [4] [µM]	IC50 [5] [µM]	EC50 [6] [µM]	IC50 [7] [µM]	EC50 [8] [µM]	CC50 [9] [µM]	IC50 [10] [µM]	EC50 [11, 19] [µM]	Ratio EC50 [12]	IC50 [13] [µM]	EC50 [14] [µM]	EC50 [15] [µM]	EC50 [16] [µM]	EC50 [17] [µM]	EC50 [18] [µM]	EC50 [11] [µM]
O=C(Nc1ccc(Sc2nc3ccccc3s2)cc1)c1ccccc1O	74	0.2	40	> 100	> 100	2	> 100	> 100	33	87	0.41	5 - 15	> 63	> 100	67	> 100	0.91	0.2	
O=C(Nc1ccc(Sc2nc3ccccc3s2)c(Cl)c1)c1cccc(Br)c1O	64	0.45	9.5	> 100	> 100	5.6		> 100	19	3.8	0.71	5 - 15	> 63	2.9	24	> 100	1	0.45	
CN[C@H](CC(C)C)C(=O)N[C@H]1C(=O)N[C@@H](CC(N)=O)C(=O)N[C@H]2C(=O)N[C@H]3C(=O)N[C@H](C(=O)N[C@H](C(=O)O)c4cc(O)cc(O)c4-c4cc3ccc4O)[C@H](O)c3ccc(c(Cl)c3)Oc3cc2cc(c3O[C@@H]2O[C@H](CO)[C@@H](O)[C@H](O)[C@H]2O[C@H]2C[C@](C)(N)[C@H](O)[C@H](C)O2)Oc2ccc(cc2Cl)[C@H]1O [VANCOMYCIN]	> 100	0.67	> 100	> 100	> 100	> 100	> 100	> 100	> 100	> 100	0.52		> 63	> 100	0.6	> 100	0.54	0.67	
COc1ccc(Br)cc1C(=O)Nc1ccccc1	> 100		> 100	> 100	> 100		> 100	> 100	> 100	> 100	> 100		> 63	> 100	> 100	> 100		> 100	
COc1ccc(Br)cc1C(=O)Nc1ccc(Sc2nc3ccccc3s2)cc1	> 100		> 100	> 100	> 100		> 100	> 100	> 100	> 100	> 100		> 63	> 100	> 100	> 100		> 100	
O=C(Nc1ccc(Oc2ccc(Cl)cc2)c(Cl)c1)c1cc(I)cc(I)c1O [RAFOXANIDE]	> 100		4.3	> 100	> 100		2.8	40	24	2.2			25	31	0.99	> 100		0.32	0.34
COc1c(Br)cccc1C(=O)Nc1cccc(Cl)c1	> 100		> 100	> 100	> 100		> 100	> 100	> 100	> 100	> 100		> 63	> 100	> 100	> 100		> 100	
